# Test results from ChEMBL document CHEMBL5058577, “EUbOPEN Chemogenomics Library 2 (Multiplex)” (2022).
# Test system: Fibroblast
# Assay: Multiplex assay against human fibroblast
# Assay type: toxicity, cell-based
# How it was run: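 Four dyes were applied at seeding to live cells: Hoechst33342, BioTracker Green Microtubule Cytoskeleton Dye, MitoTracker Red and Annexin V Alexa Fluor 680. Imaging after compound addition used a CQ1 microscope at 37°C and 5% CO2. CellPathfinder machine-learning gating then sorted cells into Hoechst high-intensity objects or normal cells, normal cells into healthy, pyknosed or fragmented nuclei, and pyknosed cells into mitotic or apoptotic, with tubulin, mitochondrial-mass and membrane-permeability phenotypes given as per cents of healthy-nucleus cells.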
# [1] = 12 h, 1 µM, compound concentration 1 uM, replicate 1
# [2] = 12 h, 1 µM, compound concentration 1 uM, replicate 2
# [3] = 12 h, 10 µM, compound concentration 10 uM, replicate 1
# [4] = 12 h, 10 µM, compound concentration 10 uM, replicate 2
# [5] = 24 h, 1 µM, compound concentration 1 uM, replicate 1
# [6] = 24 h, 1 µM, compound concentration 1 uM, replicate 2
# [7] = 24 h, 10 µM, compound concentration 10 uM, replicate 1
# [8] = 24 h, 10 µM, compound concentration 10 uM, replicate 2
# [9] = 48 h, 1 µM, compound concentration 1 uM, replicate 1
# [10] = 48 h, 1 µM, compound concentration 1 uM, replicate 2
# [11] = 48 h, 10 µM, compound concentration 10 uM, replicate 1
# [12] = 48 h, 10 µM, compound concentration 10 uM, replicate 2
smiles,measurement,setting,value
CN1CCN2c3ccccc3Cc3ccccc3C2C1.Cl (stereo unspecified) [MIANSERIN HYDROCHLORIDE],Population Apoptotic (%),[1],55%
same,Population Fragmented Nuclei (%),[1],28%
same,Population Healthy Nuclei (%),[1],56%
same,Population Hoechst High Intensity Objects (%),[1],2%
same,Population Membrane Permeable-Phenotype (%),[1],1%
same,Population Mitochondria Different-Phenotype (%),[1],0%
same,Population Mitotic Cells (%),[1],45%
same,Population Normal (%),[1],97%
same,Population Pyknosed Nuclei (%),[1],14%
same,Population Tubulin-Different-Phenotype (%),[1],31%
same,Total Cell Count,[1],138
same,Population Apoptotic (%),[2],38%
same,Population Fragmented Nuclei (%),[2],27%
same,Population Healthy Nuclei (%),[2],50%
same,Population Hoechst High Intensity Objects (%),[2],4%
same,Population Membrane Permeable-Phenotype (%),[2],12%
same,Population Mitochondria Different-Phenotype (%),[2],5%
same,Population Mitotic Cells (%),[2],61%
same,Population Normal (%),[2],95%
same,Population Pyknosed Nuclei (%),[2],22%
same,Population Tubulin-Different-Phenotype (%),[2],56%
same,Total Cell Count,[2],119
same,Population Apoptotic (%),[3],55%
same,Population Fragmented Nuclei (%),[3],15%
same,Population Healthy Nuclei (%),[3],68%
same,Population Hoechst High Intensity Objects (%),[3],5%
same,Population Membrane Permeable-Phenotype (%),[3],1%
same,Population Mitochondria Different-Phenotype (%),[3],3%
same,Population Mitotic Cells (%),[3],44%
same,Population Normal (%),[3],94%
same,Population Pyknosed Nuclei (%),[3],15%
same,Population Tubulin-Different-Phenotype (%),[3],14%
same,Total Cell Count,[3],126
same,Population Apoptotic (%),[4],33%
same,Population Fragmented Nuclei (%),[4],24%
same,Population Healthy Nuclei (%),[4],48%
same,Population Hoechst High Intensity Objects (%),[4],6%
same,Population Membrane Permeable-Phenotype (%),[4],3%
same,Population Mitochondria Different-Phenotype (%),[4],7%
same,Population Mitotic Cells (%),[4],66%
same,Population Normal (%),[4],93%
same,Population Pyknosed Nuclei (%),[4],27%
same,Population Tubulin-Different-Phenotype (%),[4],40%
same,Total Cell Count,[4],116
same,Population Apoptotic (%),[5],52%
same,Population Fragmented Nuclei (%),[5],32%
same,Population Healthy Nuclei (%),[5],55%
same,Population Hoechst High Intensity Objects (%),[5],2%
same,Population Membrane Permeable-Phenotype (%),[5],0%
same,Population Mitochondria Different-Phenotype (%),[5],2%
same,Population Mitotic Cells (%),[5],47%
same,Population Normal (%),[5],97%
same,Population Pyknosed Nuclei (%),[5],12%
same,Population Tubulin-Different-Phenotype (%),[5],29%
same,Total Cell Count,[5],143
same,Population Apoptotic (%),[6],36%
same,Population Fragmented Nuclei (%),[6],30%
same,Population Healthy Nuclei (%),[6],50%
same,Population Hoechst High Intensity Objects (%),[6],3%
same,Population Membrane Permeable-Phenotype (%),[6],6%
same,Population Mitochondria Different-Phenotype (%),[6],1%
same,Population Mitotic Cells (%),[6],63%
same,Population Normal (%),[6],96%
same,Population Pyknosed Nuclei (%),[6],19%
same,Population Tubulin-Different-Phenotype (%),[6],53%
same,Total Cell Count,[6],119
same,Population Apoptotic (%),[7],61%
same,Population Fragmented Nuclei (%),[7],14%
same,Population Healthy Nuclei (%),[7],73%
same,Population Hoechst High Intensity Objects (%),[7],5%
same,Population Membrane Permeable-Phenotype (%),[7],0%
same,Population Mitochondria Different-Phenotype (%),[7],1%
same,Population Mitotic Cells (%),[7],38%
same,Population Normal (%),[7],95%
same,Population Pyknosed Nuclei (%),[7],11%
same,Population Tubulin-Different-Phenotype (%),[7],11%
same,Total Cell Count,[7],120
same,Population Apoptotic (%),[8],48%
same,Population Fragmented Nuclei (%),[8],31%
same,Population Healthy Nuclei (%),[8],47%
same,Population Hoechst High Intensity Objects (%),[8],4%
same,Population Membrane Permeable-Phenotype (%),[8],10%
same,Population Mitochondria Different-Phenotype (%),[8],5%
same,Population Mitotic Cells (%),[8],52%
same,Population Pyknosed Nuclei (%),[8],20%
same,Population Tubulin-Different-Phenotype (%),[8],53%
same,Total Cell Count,[8],127
same,Population Apoptotic (%),[9],78%
same,Population Fragmented Nuclei (%),[9],35%
same,Population Healthy Nuclei (%),[9],55%
same,Population Hoechst High Intensity Objects (%),[9],2%
same,Population Membrane Permeable-Phenotype (%),[9],0%
same,Population Mitochondria Different-Phenotype (%),[9],2%
same,Population Mitotic Cells (%),[9],21%
same,Population Normal (%),[9],97%
same,Population Pyknosed Nuclei (%),[9],9%
same,Population Tubulin-Different-Phenotype (%),[9],35%
same,Total Cell Count,[9],151
same,Population Apoptotic (%),[10],46%
same,Population Fragmented Nuclei (%),[10],36%
same,Population Healthy Nuclei (%),[10],51%
same,Population Hoechst High Intensity Objects (%),[10],3%
same,Population Membrane Permeable-Phenotype (%),[10],3%
same,Population Mitochondria Different-Phenotype (%),[10],10%
same,Population Mitotic Cells (%),[10],53%
same,Population Normal (%),[10],96%
same,Population Pyknosed Nuclei (%),[10],11%
same,Population Tubulin-Different-Phenotype (%),[10],50%
same,Total Cell Count,[10],116
same,Population Apoptotic (%),[11],57%
same,Population Fragmented Nuclei (%),[11],15%
same,Population Healthy Nuclei (%),[11],71%
same,Population Hoechst High Intensity Objects (%),[11],5%
same,Population Membrane Permeable-Phenotype (%),[11],0%
same,Population Mitochondria Different-Phenotype (%),[11],2%
same,Population Mitotic Cells (%),[11],42%
same,Population Normal (%),[11],94%
same,Population Pyknosed Nuclei (%),[11],12%
same,Population Tubulin-Different-Phenotype (%),[11],16%
same,Total Cell Count,[11],115
same,Population Apoptotic (%),[12],38%
same,Population Fragmented Nuclei (%),[12],29%
same,Population Healthy Nuclei (%),[12],55%
same,Population Hoechst High Intensity Objects (%),[12],3%
same,Population Membrane Permeable-Phenotype (%),[12],10%
same,Population Mitochondria Different-Phenotype (%),[12],1%
same,Population Mitotic Cells (%),[12],61%
same,Population Normal (%),[12],96%
same,Population Pyknosed Nuclei (%),[12],14%
same,Population Tubulin-Different-Phenotype (%),[12],37%
same,Total Cell Count,[12],125
